Measured values from ChEMBL document CHEMBL1914423, “New imidazo[2,1-b]thiazole derivatives: synthesis, in vitro anticancer evaluation, and in silico studies” (Eur J Med Chem, 2011).
pIC50: −log10 of the molar value.

Experiments:
HCT-116 = experiment: Anticancer activity against human HCT116 cells assessed as cell growth at 10^-5 M after 48 hrs by SRB assay; type: functional; details: HCT-116, 48 h, read-out: Activity
Method in brief: (§1)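 NCI-60 single-dose screen at one concentration. Cells grown in RPMI 1640 with 5% FBS and 2 mM L-glutamine, plated at 5000–40,000 cells/well, and pre-incubated 24 h at 37 °C in 5% CO2 before DMSO-dissolved drug was added. Cells fixed with TCA, SRB-stained, absorbance read at 515 nm. Percent growth calculated against time-zero and untreated control plates.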

ACHN = experiment: Anticancer activity against human ACHN cells assessed as cell growth at 10^-5 M after 48 hrs by SRB assay; type: functional; details: read-out: Activity; method in brief: as §1
Malme-3M = experiment: Anticancer activity against human MALME-3M cells assessed as cell growth at 10^-5 M after 48 hrs by SRB assay; type: functional; details: read-out: Activity; method in brief: as §1
RXF 393 = experiment: Anticancer activity against human RXF393 cells assessed as cell growth at 10^-5 M after 48 hrs by SRB assay; type: functional; details: RXF 393, 48 h, read-out: Activity
RPMI-8226 = experiment: Anticancer activity against human RPMI8226 cells assessed as cell growth at 10^-5 M after 48 hrs by SRB assay; type: functional; details: RPMI-8226, 48 h, read-out: Activity
HT-29 = experiment: Anticancer activity against human HT-29 cells assessed as cell growth at 10^-5 M after 48 hrs by SRB assay; type: functional; details: HT-29, 48 h, read-out: Activity; method in brief: as §1
UACC-257 = experiment: Anticancer activity against human UACC257 cells assessed as cell growth at 10^-5 M after 48 hrs by SRB assay; type: functional; details: UACC-257, 48 h, read-out: Activity
Method in brief: (§2)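 NCI-60 single-dose screen: cells in RPMI 1640 with 5% FBS and 2 mM L-glutamine, plated at 5000–40,000 cells/well by doubling time, and preincubated 24 h at 37 °C. Compound given at one concentration from DMSO stock. Cells TCA-fixed and SRB-stained, absorbance at 515 nm. Percent growth relative to time-zero and untreated controls; inhibition % = 100 − growth %.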

SK-MEL-2 = experiment: Anticancer activity against human SK-MEL-2 cells assessed as cell growth at 10^-5 M after 48 hrs by SRB assay; type: functional; details: SK-MEL-2, 48 h, read-out: Activity
[1] = Antiproliferative activity against human A375P cells after 48 hrs by MTT assay; type: functional, cell-based
Method in brief: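 A375P cells in DMEM with 10% FBS at 37 °C, 5% CO2. Seeded at 5×10³ cells/well, held 24 h, then treated with 12-point 3-fold serial dilutions for 48 h. Viability by MTT reduction. IC50 values are means of triplicate experiments.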

M14 = experiment: Anticancer activity against human M14 cells assessed as cell growth at 10^-5 M after 48 hrs by SRB assay; type: functional; details: M14, 48 h, read-out: Activity; method in brief: as §1
NCI-H322M = experiment: Anticancer activity against human NCI-H322M cells assessed as cell growth at 10^-5 M after 48 hrs by SRB assay; type: functional; details: read-out: Activity
SF-539 = experiment: Anticancer activity against human SF539 cells assessed as cell growth at 10^-5 M after 48 hrs by SRB assay; type: functional; details: SF-539, 48 h, read-out: Activity
BT-549 = experiment: Anticancer activity against human BT549 cells assessed as cell growth at 10^-5 M after 48 hrs by SRB assay; type: functional; details: BT-549, 48 h, read-out: Activity; method in brief: as §1
UO-31 = experiment: Anticancer activity against human UO31 cells assessed as cell growth at 10^-5 M after 48 hrs by SRB assay; type: functional; details: UO-31, 48 h, read-out: Activity; method in brief: as §2
T47D = experiment: Anticancer activity against human T47D cells assessed as cell growth at 10^-5 M after 48 hrs by SRB assay; type: functional; details: read-out: Activity; method in brief: as §2
MDA-MB-231 = experiment: Anticancer activity against human MDA-MB-231 cells assessed as cell growth at 10^-5 M after 48 hrs by SRB assay; type: functional; details: MDA-MB-231, 48 h, read-out: Activity; method in brief: as §1
IGROV-1 = experiment: Anticancer activity against human IGROV1 cells assessed as cell growth at 10^-5 M after 48 hrs by SRB assay; type: functional; details: IGROV-1, 48 h, read-out: Activity; method in brief: as §1
UACC-62 = experiment: Anticancer activity against human UACC62 cells assessed as cell growth at 10^-5 M after 48 hrs by SRB assay; type: functional; details: UACC-62, 48 h, read-out: Activity; method in brief: as §2
NCI-H522 = experiment: Anticancer activity against human NCI-H522 cells assessed as cell growth at 10^-5 M after 48 hrs by SRB assay; type: functional; details: NCI-H522, 48 h, read-out: Activity
HL-60(TB) = experiment: Anticancer activity against human HL-60(TB) cells assessed as cell growth at 10^-5 M after 48 hrs by SRB assay; type: functional; details: HL-60, 48 h, read-out: Activity
Method in brief: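 NCI-60 single-dose screen. Cells in RPMI 1640 with 5% FBS and 2 mM L-glutamine were plated at 5000–40,000 cells/well and preincubated 24 h at 37 °C before one compound concentration. Time-zero plates were TCA-fixed at drug addition. For suspension cells, settled cells were fixed with cold TCA, then SRB-stained and read at 515 nm. Percent growth was calculated from time-zero, control and treated absorbances.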

HCC 2998 = experiment: Anticancer activity against human HCC2998 cells assessed as cell growth at 10^-5 M after 48 hrs by SRB assay; type: functional; details: HCC 2998, 48 h, read-out: Activity; method in brief: as §1
MDA-MB-435 = experiment: Anticancer activity against human MDA-MB-435 cells assessed as cell growth at 10^-5 M after 48 hrs by SRB assay; type: functional; details: MDA-MB-435, 48 h, read-out: Activity
SN12C = experiment: Anticancer activity against human SN12C cells assessed as cell growth at 10^-5 M after 48 hrs by SRB assay; type: functional; details: read-out: Activity
OVCAR-3 = experiment: Anticancer activity against human OVCAR3 cells assessed as cell growth at 10^-5 M after 48 hrs by SRB assay; type: functional; details: OVCAR-3, 48 h, read-out: Activity
MOLT-4 = experiment: Anticancer activity against human MOLT4 cells assessed as cell growth at 10^-5 M after 48 hrs by SRB assay; type: functional; details: MOLT-4, 48 h, read-out: Activity
CAKI-1 = experiment: Anticancer activity against human Caki1 cells assessed as cell growth at 10^-5 M after 48 hrs by SRB assay; type: functional; details: CAKI-1, 48 h, read-out: Activity; method in brief: as §1
SK-MEL-28 = experiment: Anticancer activity against human SK-MEL-28 cells assessed as cell growth at 10^-5 M after 48 hrs by SRB assay; type: functional; details: SK-MEL-28, 48 h, read-out: Activity
SW-620 = experiment: Anticancer activity against human SW620 cells assessed as cell growth at 10^-5 M after 48 hrs by SRB assay; type: functional; details: SW-620, 48 h, read-out: Activity; method in brief: as §2
OVCAR-4 = experiment: Anticancer activity against human OVCAR4 cells assessed as cell growth at 10^-5 M after 48 hrs by SRB assay; type: functional; details: OVCAR-4, 48 h, read-out: Activity

SMILES | growth at 10 µM (HCT-116) [%] | growth at 10 µM (ACHN) [%] | growth at 10 µM (Malme-3M) [%] | growth at 10 µM (RXF 393) [%] | growth at 10 µM (RPMI-8226) [%] | growth at 10 µM (HT-29) [%] | growth at 10 µM (UACC-257) [%] | growth at 10 µM (SK-MEL-2) [%] | pIC50 [1] | growth at 10 µM (M14) [%] | growth at 10 µM (NCI-H322M) [%] | growth at 10 µM (SF-539) [%] | growth at 10 µM (BT-549) [%] | growth at 10 µM (UO-31) [%] | growth at 10 µM (T47D) [%] | growth at 10 µM (MDA-MB-231) [%] | growth at 10 µM (IGROV-1) [%] | growth at 10 µM (UACC-62) [%] | growth at 10 µM (NCI-H522) [%] | growth at 10 µM (HL-60(TB)) [%] | other results
O=C(NCCNc1nccc(-c2c(-c3cccc(O)c3)nc3sccn23)n1)c1ccc(N2CCOCC2)c(C(F)(F)F)c1 | 60.2 | 60.8 | -4.27 | 57.6 | 58.8 | 68.6 | 15.8 | 66.7 | < 5.00 | 19.1 | 102 | 77.8 | 53.8 | 61.3 | 60.1 | 64.9 | 54.3 | 5.88 | 74.4 | 113 | growth at 10 µM (HCC 2998): 106%; growth at 10 µM (MDA-MB-435): 20.9%; growth at 10 µM (SN12C): 76%; growth at 10 µM (OVCAR-3): 89.1%; growth at 10 µM (MOLT-4): 57%; growth at 10 µM (CAKI-1): 66.9%; growth at 10 µM (SK-MEL-28): 42.8%; growth at 10 µM (SW-620): 111%; growth at 10 µM (OVCAR-4): 105%
O=C(NCCNc1nccc(-c2c(-c3cccc(O)c3)nc3sccn23)n1)Nc1cc(C(F)(F)F)cc(C(F)(F)F)c1 | 66.3 | 65.9 | 60.5 | 41.4 | 45.7 | 63.1 | 57 | 110 | < 5.00 | 21.4 | 87 | 96.5 | 87.6 | 73.1 | 72 | 41.4 | 65.2 | 54.4 | 69.5 | 97.3 | growth at 10 µM (HCC 2998): 65.5%; growth at 10 µM (MDA-MB-435): 9.9%; growth at 10 µM (SN12C): 82.8%; growth at 10 µM (OVCAR-3): 82.2%; growth at 10 µM (MOLT-4): 60.2%; growth at 10 µM (CAKI-1): 72.3%; growth at 10 µM (SK-MEL-28): 68.8%; growth at 10 µM (SW-620): 73.5%; growth at 10 µM (OVCAR-4): 121%
COc1cccc(-c2nc3sccn3c2-c2ccnc(NCCNC(=O)c3ccccc3)n2)c1 | 81.8 | 65.8 | 26.7 | 86.3 | 41.6 | 53.5 | 69.7 | 73.3 | < 5.00 | 40.1 | 110 | 97.7 | 85.1 | 53.8 | 61.9 | 83.5 | 69.2 | 24.6 | 61.8 | 94.2 | growth at 10 µM (HCC 2998): 114%; growth at 10 µM (MDA-MB-435): 55.2%; growth at 10 µM (SN12C): 84.3%; growth at 10 µM (OVCAR-3): 89.2%; growth at 10 µM (MOLT-4): 53.4%; growth at 10 µM (CAKI-1): 84.3%; growth at 10 µM (SK-MEL-28): 64.2%; growth at 10 µM (SW-620): 114%; growth at 10 µM (OVCAR-4): 109%
COc1cccc(-c2nc3sccn3c2-c2ccnc(NCCNC(=O)c3cc(N4CCOCC4)cc(C(F)(F)F)c3)n2)c1 | 75.6 | 80.1 | 80.8 | 72.6 | 39.1 | 58.5 | 89.5 | 76.2 | < 5.00 | 65.3 | 96.6 | 101 | 81.1 | 60.2 | 86.3 | 80.4 | 67.5 | 50.9 | 69.5 | 113 | growth at 10 µM (HCC 2998): 98.7%; growth at 10 µM (MDA-MB-435): 62.8%; growth at 10 µM (SN12C): 89.3%; growth at 10 µM (OVCAR-3): 96.3%; growth at 10 µM (MOLT-4): 60%; growth at 10 µM (CAKI-1): 83%; growth at 10 µM (SK-MEL-28): 88.2%; growth at 10 µM (SW-620): 109%; growth at 10 µM (OVCAR-4): 107%
